Measurements taken from ChEMBL document CHEMBL3414473.
The source made the active and inactive calls. The calls are words filed in the database; no cut-off is given here.

Columns and labels:
[1] = target: T1, PH domain leucine-rich repeat-containing protein phosphatase 1 (Homo sapiens, UniProt O60346); assay: Inhibition of PHLPP1-mediated reduction in phosphorylation of Akt at Thr308 in human LNCAP cells after 24 hrs by Western blot analysis; type: cell-based
Procedure, shortened: (§1)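 LNCaP or PC-3 cells treated at various concentrations for 24 h in serum-free medium. Lysed in SDS buffer (50 mM Tris pH 8, 10 mM EDTA, 1% SDS, protease inhibitors); equal protein run on SDS-PAGE and transferred to nitrocellulose. Primary antibodies 1:1000 overnight at 4 °C, HRP secondary 1:2000; detected by ECL.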

LNCaP [2] = assay: Antiproliferative activity against human LNCAP cells assessed as suppression of cell viability after 24 hrs by MTT assay; type: functional, cell-based
Procedure, shortened: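 LNCaP cells seeded at 5000/well on poly-L-lysine-coated plates in 10% FBS; 24 h later exposed to agents in serum-free medium for 24 h. Viability expressed as percent of vehicle control; IC50 derived.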

[3] = target: T1, PH domain leucine-rich repeat-containing protein phosphatase 1; assay: Inhibition of PHLPP1-mediated reduction in phosphorylation of Akt at Thr308 in human PC3 cells after 24 hrs by Western blot analysis; type: cell-based; conditions: PC-3; procedure, shortened: as §1
PC-3 [4] = assay: In vivo antitumor efficacy in human PC3 cells xenografted athymic nude mouse assessed as inhibition of tumor growth at 50 mg/kg, ip for 21 days relative to vehicle treated control; type: functional, organism-based; set-up: dose 50 mg/kg
Procedure, shortened: (§2)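 Athymic nude mice given PC-3 cells sc (1 × 10⁶ per mouse); at about 50 mm³, randomized (n = 7) and dosed once daily for 21 days either ip at 50 mg/kg (vehicle saline/PEG400/DMSO/Tween 80, 65:20:10:5) or by oral gavage at 100 mg/kg (vehicle 0.5% methylcellulose/0.1% Tween 80 in water). Tumor volume measured weekly by calipers (width² × length × 0.52); phospho-proteins checked by Western blotting of tumor lysates.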

[5] = target: T1, PH domain leucine-rich repeat-containing protein phosphatase 1; assay: Inhibition of PHLPP1-mediated reduction in phosphorylation of IKK in human PC3 cells after 24 hrs by Western blot analysis; type: cell-based; conditions: PC-3; procedure, shortened: as §1
LNCaP [6] = assay: Induction of ILK localization to human LNCAP cell membrane at 5 uM after 24 hrs by immunofluorescence staining analysis; type: functional, cell-based
Procedure, shortened: (§3)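 LNCaP cells on poly-L-lysine-coated surfaces, treated in serum-free medium for 24 h. Fixed in 4% formaldehyde, permeabilized with 0.1% Triton X-100, blocked in 1% FBS, primary antibody (1:300) overnight, then Alexa Fluor secondary 2 h; DAPI nuclei; confocal imaging with cross-sectional fluorescence intensity analysis.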

PrEC = assay: Antiproliferative activity against human PrEC cells assessed as suppression of cell viability after 24 hrs by MTT assay in serum free medium; type: cell-based
LNCaP [7] = assay: Induction of PHLPP1 localization to human LNCAP cell membrane at 5 uM after 24 hrs by immunofluorescence staining analysis; type: functional, cell-based; procedure, shortened: as §3
PC-3 [8] = assay: In vivo antitumor efficacy in human PC3 cells xenografted athymic nude mouse assessed as inhibition of tumor growth at 100 mg/kg, po for 21 days relative to vehicle treated control; type: functional, organism-based; set-up: dose 100 mg/kg; procedure, shortened: as §2
PC-3 [9] = assay: In vivo antitumor efficacy in human PC3 cells xenografted athymic nude mouse assessed as decrease in phosphorylation of IKK in tumor at 100 mg/kg, po for 21 days relative to vehicle treated control; type: functional, organism-based; set-up: dose 100 mg/kg; procedure, shortened: as §2
PC-3 [10] = assay: In vivo antitumor efficacy in human PC3 cells xenografted athymic nude mouse assessed as decrease in phosphorylation of Akt at Thr308 in tumor at 50 mg/kg, ip for 21 days relative to vehicle treated control; type: functional, organism-based; set-up: dose 50 mg/kg; procedure, shortened: as §2
[11] = target: T1, PH domain leucine-rich repeat-containing protein phosphatase 1; assay: Inhibition of PHLPP1-mediated reduction in phosphorylation of MDM2 in human PC3 cells after 24 hrs by Western blot analysis; type: cell-based; conditions: PC-3; procedure, shortened: as §1
PC-3 [12] = assay: Antiproliferative activity against human PTEN-negative PC3 cells assessed as suppression of cell viability after 24 hrs by MTT assay in serum free medium; type: functional, cell-based
[13] = target: T1, PH domain leucine-rich repeat-containing protein phosphatase 1; assay: Inhibition of PHLPP1-mediated reduction in phosphorylation of MDM2 in human LNCAP cells after 24 hrs by Western blot analysis; type: cell-based; procedure, shortened: as §1
PC-3 [14] = assay: In vivo antitumor efficacy in human PC3 cells xenografted athymic nude mouse assessed as decrease in phosphorylation of Akt at Ser473 in tumor at 100 mg/kg, po for 21 days relative to vehicle treated control; type: functional, organism-based; set-up: dose 100 mg/kg; procedure, shortened: as §2
[15] = target: T1, PH domain leucine-rich repeat-containing protein phosphatase 1; assay: Binding affinity to GST-tagged PH domain of PHLPP1 (unknown origin) by surface Plasmon resonance spectroscopy
Procedure, shortened: (§4)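 SPR: GST-tagged PH domain fusion protein immobilized on CM5 chip by amine coupling to about 17000 RU. Analyte injected at 1–20 µM at 30 µL/min; DMSO in samples and running buffer ≤1% (v/v). Kd obtained from sensorgram fitting.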

LNCaP [16] = assay: Induction of Akt-PHLPP1 complex to human LNCAP cell membrane after 24 hrs by immunofluorescence staining analysis; type: functional, cell-based
[17] = target: T2, 3-phosphoinositide-dependent protein kinase 1 (Homo sapiens, UniProt O15530); assay: Binding affinity to GST-tagged PH domain of PDK1 (unknown origin) by surface Plasmon resonance spectroscopy; procedure, shortened: as §4
T2 sequence (O15530 whole entry): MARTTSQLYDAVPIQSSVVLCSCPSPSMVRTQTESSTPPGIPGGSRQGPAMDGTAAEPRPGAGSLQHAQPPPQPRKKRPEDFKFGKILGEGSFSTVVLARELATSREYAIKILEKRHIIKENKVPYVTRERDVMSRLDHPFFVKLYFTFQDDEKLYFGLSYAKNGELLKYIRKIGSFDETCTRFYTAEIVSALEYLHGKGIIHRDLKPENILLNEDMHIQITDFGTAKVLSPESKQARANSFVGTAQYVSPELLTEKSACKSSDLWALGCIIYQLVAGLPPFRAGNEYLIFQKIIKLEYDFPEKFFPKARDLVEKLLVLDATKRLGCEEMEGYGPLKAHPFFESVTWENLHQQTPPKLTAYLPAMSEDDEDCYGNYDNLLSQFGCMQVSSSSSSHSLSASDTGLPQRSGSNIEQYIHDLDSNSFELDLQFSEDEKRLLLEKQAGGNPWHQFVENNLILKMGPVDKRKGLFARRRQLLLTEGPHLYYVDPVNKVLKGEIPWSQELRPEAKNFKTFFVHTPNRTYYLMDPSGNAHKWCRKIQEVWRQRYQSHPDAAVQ

LNCaP [18] = assay: Induction of Akt localization to human LNCAP cell membrane at 5 uM after 24 hrs by immunofluorescence staining analysis; type: functional, cell-based; procedure, shortened: as §3
PC-3 [19] = assay: In vivo antitumor efficacy in human PC3 cells xenografted athymic nude mouse assessed as decrease in phosphorylation of Akt at Ser473 in tumor at 50 mg/kg, ip for 21 days relative to vehicle treated control; type: functional, organism-based; set-up: dose 50 mg/kg; procedure, shortened: as §2
[20] = target: T1, PH domain leucine-rich repeat-containing protein phosphatase 1; assay: Inhibition of PHLPP1-mediated reduction in phosphorylation of Akt at Ser473 in human PC3 cells after 24 hrs by Western blot analysis; type: cell-based; conditions: PC-3; procedure, shortened: as §1
[21] = target: RAC-alpha serine/threonine-protein kinase (Homo sapiens, UniProt P31749); assay: Binding affinity to GST-tagged PH domain of AKT (unknown origin) by surface Plasmon resonance spectroscopy; procedure, shortened: as §4
[22] = target: T1, PH domain leucine-rich repeat-containing protein phosphatase 1; assay: Inhibition of PHLPP1-mediated reduction in phosphorylation of IKK in human LNCAP cells after 24 hrs by Western blot analysis; type: cell-based; procedure, shortened: as §1
LNCaP [23] = assay: Induction of PHLPP1 localization to human LNCAP cell membrane after 24 hrs by immunofluorescence staining analysis; type: functional, cell-based; procedure, shortened: as §3

T1 sequence (O60346 whole entry, the tested form may be a part): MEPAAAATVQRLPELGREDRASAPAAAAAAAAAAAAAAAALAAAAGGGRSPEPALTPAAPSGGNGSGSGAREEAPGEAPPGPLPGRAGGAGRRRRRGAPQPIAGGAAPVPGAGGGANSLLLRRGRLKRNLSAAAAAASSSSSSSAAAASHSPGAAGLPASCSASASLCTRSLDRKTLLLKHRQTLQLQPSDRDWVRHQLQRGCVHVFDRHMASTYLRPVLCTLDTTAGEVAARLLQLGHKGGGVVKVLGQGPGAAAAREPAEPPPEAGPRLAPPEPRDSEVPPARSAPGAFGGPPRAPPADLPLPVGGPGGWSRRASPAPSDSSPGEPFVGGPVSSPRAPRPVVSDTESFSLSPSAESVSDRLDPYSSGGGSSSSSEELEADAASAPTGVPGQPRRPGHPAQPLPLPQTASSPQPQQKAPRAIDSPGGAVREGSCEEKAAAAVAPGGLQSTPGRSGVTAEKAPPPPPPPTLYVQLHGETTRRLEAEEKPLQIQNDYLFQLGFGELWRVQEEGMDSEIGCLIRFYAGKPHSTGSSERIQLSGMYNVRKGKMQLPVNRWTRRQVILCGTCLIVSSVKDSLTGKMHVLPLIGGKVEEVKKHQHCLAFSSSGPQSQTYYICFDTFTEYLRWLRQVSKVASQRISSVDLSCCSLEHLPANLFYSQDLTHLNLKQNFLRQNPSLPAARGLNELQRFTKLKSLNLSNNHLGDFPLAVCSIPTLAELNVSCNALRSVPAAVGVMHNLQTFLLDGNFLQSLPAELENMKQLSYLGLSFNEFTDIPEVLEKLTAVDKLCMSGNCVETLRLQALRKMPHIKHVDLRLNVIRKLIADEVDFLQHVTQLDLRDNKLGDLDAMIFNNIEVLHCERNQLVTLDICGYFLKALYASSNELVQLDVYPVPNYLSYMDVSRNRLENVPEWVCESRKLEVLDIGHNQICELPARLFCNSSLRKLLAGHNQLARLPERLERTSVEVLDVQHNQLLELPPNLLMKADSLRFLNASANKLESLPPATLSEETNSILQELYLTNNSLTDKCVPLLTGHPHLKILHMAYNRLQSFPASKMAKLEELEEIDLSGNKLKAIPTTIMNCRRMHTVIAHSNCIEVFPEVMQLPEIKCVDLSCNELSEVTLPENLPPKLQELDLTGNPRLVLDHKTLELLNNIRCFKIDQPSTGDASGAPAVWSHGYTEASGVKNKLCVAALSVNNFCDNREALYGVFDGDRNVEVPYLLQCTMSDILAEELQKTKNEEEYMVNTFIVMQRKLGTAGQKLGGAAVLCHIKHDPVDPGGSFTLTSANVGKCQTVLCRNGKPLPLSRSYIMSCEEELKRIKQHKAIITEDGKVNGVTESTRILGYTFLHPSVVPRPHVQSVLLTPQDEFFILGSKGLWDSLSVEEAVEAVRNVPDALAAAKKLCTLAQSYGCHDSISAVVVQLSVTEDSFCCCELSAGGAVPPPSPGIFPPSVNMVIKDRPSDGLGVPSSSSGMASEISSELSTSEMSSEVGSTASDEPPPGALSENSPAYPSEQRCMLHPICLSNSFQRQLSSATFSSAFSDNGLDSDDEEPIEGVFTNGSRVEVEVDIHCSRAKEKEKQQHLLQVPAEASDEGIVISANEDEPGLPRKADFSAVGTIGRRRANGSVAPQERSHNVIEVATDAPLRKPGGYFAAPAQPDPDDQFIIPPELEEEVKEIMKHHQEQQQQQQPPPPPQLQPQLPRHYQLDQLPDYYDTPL
RAC-alpha serine/threonine-protein kinase, sequence (P31749 whole entry, the tested form may be a part): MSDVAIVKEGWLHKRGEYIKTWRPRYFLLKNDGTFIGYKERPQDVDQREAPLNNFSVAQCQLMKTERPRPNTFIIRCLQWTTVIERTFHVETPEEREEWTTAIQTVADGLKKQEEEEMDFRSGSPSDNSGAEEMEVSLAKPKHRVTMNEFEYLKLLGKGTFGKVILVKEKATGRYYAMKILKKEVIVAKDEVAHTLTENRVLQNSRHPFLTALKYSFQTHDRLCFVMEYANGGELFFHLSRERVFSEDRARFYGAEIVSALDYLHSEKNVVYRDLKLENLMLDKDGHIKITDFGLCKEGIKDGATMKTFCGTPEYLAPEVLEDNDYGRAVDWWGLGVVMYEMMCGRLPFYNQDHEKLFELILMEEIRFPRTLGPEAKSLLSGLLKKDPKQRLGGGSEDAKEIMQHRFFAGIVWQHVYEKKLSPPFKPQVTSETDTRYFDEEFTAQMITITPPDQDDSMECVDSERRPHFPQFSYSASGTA

- inhibition [1]: inactive
- IC50 (LNCaP [2]): 3000 nM
- inhibition [3]: inactive
- inhibition [5]: Dose-dependent effect
- inhibition [11]: Dose-dependent effect
- inhibition [13]: Dose-dependent effect
- Kd [15]: 720 nM
- Kd [17]: 19500 nM
- inhibition [20]: Dose-dependent effect
- Kd [21]: 200 nM
- inhibition [22]: Dose-dependent effect
SMILES: Cc1c(S(N)(=O)=O)cc2c(c1C)OC(C)(CCCC(C)C)CC2 (centres undefined)
- Activity (PC-3 [4]): Active
- Activity (LNCaP [6]): inactive
- Activity (PrEC): Non-toxic
- Activity (LNCaP [7]): Active
- Activity (PC-3 [8]): Active
- Activity (PC-3 [9]): Active
- inhibition (PC-3 [10]): inactive
- Activity (PC-3 [12]): Active
- Activity (PC-3 [14]): Active
- Activity (LNCaP [16]): Dose-dependent effect
- Activity (LNCaP [18]): Active
- inhibition (PC-3 [19]): Active
- Activity (LNCaP [23]): Dose-dependent effect
